Test results as given in ChEMBL document CHEMBL5335799, “Design, Synthesis, and Evaluation of Inhibitors of Hedgehog Acyltransferase” (J Med Chem, 2024).

Assays:
[1] = molecular target: T1, Protein-cysteine N-palmitoyltransferase HHAT (Homo sapiens, UniProt Q5VTY9); test: Inhibition of human recombinant HHAT using SHH-FAM peptide as substrate at 50 uM for 30 mins by acylation coupled lipophilic induction of polarization (acyl-cLIP) assay relative to control
Summary of the method: (§1)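 DDM-solubilized recombinant HHAT mixed with SHH N-terminal FAM peptide and inhibitor or DMSO in MES buffer pH 6.5 with DTT, TCEP and BSA. Reaction started with palmitoyl-CoA; fluorescence anisotropy followed over 30 min in quadruplicate wells. Initial rates from linear regression were normalized to DMSO and no-enzyme controls.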

[2] = Permeability of compound at pH 7.4 by PAMPA assay; format: ADME
Summary of the method: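 Passive diffusion across an artificial membrane of 2% phosphatidylcholine in dodecane. Test compound at 10 μM was incubated 16 h at 30 °C, with donor pH 5, 6.5 or 7.4.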

[3] = molecular target: T1, Protein-cysteine N-palmitoyltransferase HHAT; test: Inhibition of HHAT in human HEK293a SHH+ cells incubated with compound for 24 hrs followed by transferred into SHH-Light2 cells cellular incubated for 48 hrs by Renilla/Firefly luciferase reporter assay; format: cell-based, HEK293-A
Summary of the method: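 HEK293a SHH+ cells (120,000/well) were given compound (0.041–30 μM final) or 0.2% DMSO for 24 h. Conditioned medium was cleared at 1000g and added to SHH-Light2 cells (NIH3T3-derived, Gli-Firefly plus constitutive Renilla) in triplicate wells for 48 h.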

[4] = Apparent permeability across apical to basolateral side in human Caco-2 cells at 10 uM pH 7.4 measured after 2 hrs by LC-MS/MS analysis; format: ADME, cell-based; settings: caco-2, pH 7.4, 2 h
Summary of the method: (§2)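 Caco-2 cells grown in DMEM with 10% FBS, penicillin and streptomycin for 10 days, then plated; monolayer confluency checked by TEER. Compound at 10 μM (1% DMSO) in HBSS pH 7.4 added to apical or basal wells and incubated 2 h at 37 °C. Lucifer yellow used to confirm membrane integrity afterwards. Both chambers quantified by LC-MS/MS against a matrix-matched standard curve.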

[5] = Apparent permeability across basolateral to apical side in human Caco-2 cells at 10 uM pH 7.4 measured after 2 hrs by LC-MS/MS analysis; format: ADME, cell-based; settings: caco-2, pH 7.4, 2 h; summary of the method: as §2
[6] = molecular target: T1, Protein-cysteine N-palmitoyltransferase HHAT; test: Inhibition of human recombinant HHAT using SHH-FAM peptide as substrate for 30 mins by acylation coupled lipophilic induction of polarization (acyl-cLIP) assay; summary of the method: as §1
[7] = molecular target: T1, Protein-cysteine N-palmitoyltransferase HHAT; test: Inhibition of human recombinant HHAT using SHH-FAM peptide as substrate at 25 uM for 30 mins by acylation coupled lipophilic induction of polarization (acyl-cLIP) assay relative to control; summary of the method: as §1
[8] = Cytotoxicity against human SHH+ HEK293a cells assessed as cell viability at 25 uM measured after 72 hrs by MTS assay relative to control; format: toxicity, cell-based, HEK293-A; settings: read-out: Activity
[9] = Cytotoxicity against human SHH+ HEK293a cells assessed as cell viability at 12.5 uM measured after 72 hrs by MTS assay relative to control; format: toxicity, cell-based, HEK293-A; settings: read-out: Activity
[10] = Cytotoxicity against human SHH+ HEK293a cells assessed as cell viability measured after 72 hrs by MTS assay; format: toxicity, cell-based, HEK293-A
Summary of the method: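 HEK293a SHH+ cells seeded at 5000/well and cultured 24 h. They were then exposed 72 h to vehicle, puromycin (2 μg/mL) or compound (0.14–100 μM final) in DMEM with 10% FBS. MTS/PMS added for 3 h at 37 °C and absorbance read at 490 nm. Signal normalized to vehicle and puromycin; CC50 from a variable-slope sigmoidal fit.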

T1 sequence (Q5VTY9 whole entry): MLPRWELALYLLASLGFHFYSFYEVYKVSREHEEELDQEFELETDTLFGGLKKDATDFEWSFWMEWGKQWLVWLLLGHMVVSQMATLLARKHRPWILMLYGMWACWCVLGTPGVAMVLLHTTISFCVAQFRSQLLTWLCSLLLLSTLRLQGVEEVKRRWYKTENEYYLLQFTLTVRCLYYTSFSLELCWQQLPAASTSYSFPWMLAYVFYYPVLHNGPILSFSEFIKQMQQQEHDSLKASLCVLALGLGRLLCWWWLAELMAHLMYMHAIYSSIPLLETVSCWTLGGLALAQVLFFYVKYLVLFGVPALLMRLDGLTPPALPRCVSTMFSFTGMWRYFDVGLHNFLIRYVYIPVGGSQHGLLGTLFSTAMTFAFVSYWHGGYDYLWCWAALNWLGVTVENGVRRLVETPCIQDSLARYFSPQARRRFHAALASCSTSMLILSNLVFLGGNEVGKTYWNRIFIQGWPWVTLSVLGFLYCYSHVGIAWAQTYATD

## c1ccc(C2NCCc3sccc32)cc1 (stereo not drawn)
[1]
  inhibition: 16%

## CCC(C)CNCC(=O)N1CCc2sccc2C1c1cccc(C)c1 (stereo not drawn)
[2]
  permeability: Impermeable

## CC(=O)N1CCc2sccc2[C@@H]1c1cccc(C)n1
[1]
  inhibition: 56%

## Cc1cccc([C@@H]2c3ccsc3CCN2C(=O)CNCC(C)C)n1
[3]
  EC50: > 30 µM

## C=CCNCC(=O)N1CCc2sccc2C1COc1ccc(Cl)cc1 (stereo not drawn)
[2]
  permeability: Permeable
[4]
  permeability: Permeable
[5]
  permeability: Permeable

## CCC(C)CNCC(=O)N1CCc2sccc2C1c1ccccc1O (stereo not drawn)
[6]
  IC50: 4.79 µM

## CC(=O)N1CCc2ccccc2C1c1ccccc1 (stereo not drawn)
[2]
  permeability: Permeable

## COc1ccccc1C1c2ccsc2CCN1C(C)=O (stereo not drawn)
[1]
  inhibition: 91%

## CCC(C)CNCC(=O)N1CCc2sccc2C1c1cccc(C)n1 (racemic)
[2]
  permeability: Permeable
[4]
  permeability: Permeable
[5]
  permeability: Permeable

## Cc1cccc(C2c3ccsc3CCN2C(=O)NCCCC(C)C)n1 (stereo not drawn)
[1]
  inhibition: 53%
[7]
  inhibition: 31%
[6]
  IC50: 42.3 µM
[8]
  viability at 72 h, 25 µM: 22%
[9]
  viability at 72 h, 12.5 µM: 32%
[10]
  CC50 at 72 h: 6.1 µM

## CCC(C)CNCC(=O)N1CCc2ccccc2C1c1ccccc1 (stereo not drawn)
[2]
  permeability: Permeable

## CC(=O)N1CCc2sccc2C1c1ccccc1 (stereo not drawn)
[2]
  permeability: Permeable

## N[C@@H](Cc1ccccc1)C(=O)N1CCc2sccc2C1c1ccccc1 (stereo partly drawn)
[1]
  inhibition: 6%
[7]
  inhibition: 3%
